Measured values from ChEMBL document CHEMBL1687824, “Overexpression of patA and patB, which encode ABC transporters, is associated with fluoroquinolone resistance in clinical isolates of Streptococcus pneumoniae” (2011).
In brackets after ≈: the same amount, converted by molar mass.

What was measured:
Assay type in all cases: functional
Streptococcus pneumoniae [1] = assay: Antibacterial activity against Streptococcus pneumoniae M46A overexpressing patA, patB and inactivated patA with single mutation by standardized agar doubling dilution method in presence of 20 ug/ml reserpine efflux pump inhibitor
In short: (§1)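 MICs were determined by BSAC agar doubling dilution in the presence of reserpine at 20 μg/ml. Strains were grown in BHI broth for 24 h at 37°C in 5% CO2, with R6 as control. Synergy was defined as an MIC drop of ≥2 dilutions with the inhibitor.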

Streptococcus pneumoniae [2] = assay: Antibacterial activity against Streptococcus pneumoniae M309 overexpressing patA, patB and inactivated patB with single mutation by standardized agar doubling dilution method
In short: (§2)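 MICs determined by BSAC standardized agar doubling dilution. Strains were grown in brain heart infusion broth for 24 h at 37°C in 5% CO2. Inhibitor arms had reserpine at 20 μg/ml or sodium orthovanadate at 50 μM in the agar. Mutants were made by transforming magellan2 insertion amplimers into clinical isolates and selecting on spectinomycin 100 mg/liter, with a no-DNA spontaneous-mutation control.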

Streptococcus pneumoniae [3] = assay: Antibacterial activity against Streptococcus pneumoniae M46B overexpressing patA, patB and inactivated patB with single mutation by standardized agar doubling dilution method in presence of 20 ug/ml reserpine efflux pump inhibitor; in short: as §1
Streptococcus pneumoniae [4] = assay: Antibacterial activity against fluoroquinolone, dye-susceptible Streptococcus pneumoniae M295 S overexpressing patA, patB by standardized agar doubling dilution method in presence of 50 uM sodium orthovanadate efflux pump inhibitor
In short: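 MIC by agar doubling dilution per BSAC guidelines; strains pregrown in brain heart infusion broth 24 h, 37°C, 5% CO2. MICs measured alone and with efflux pump inhibitors reserpine (20 μg/ml) or sodium orthovanadate (50 μM); synergy defined as ≥2-dilution MIC reduction in presence of inhibitor.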

Streptococcus pneumoniae [5] = assay: Antibacterial activity against fluoroquinolone, dye-resistant Streptococcus pneumoniae M297 overexpressing patA, patB by standardized agar doubling dilution method in presence of 20 ug/ml reserpine efflux pump inhibitor
In short: (§3)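 MIC by agar doubling dilution following BSAC guidelines. Strains grown in brain heart infusion broth 24 h at 37°C in 5% CO2. Where an efflux pump inhibitor applies, MIC redetermined with reserpine at 20 μg/ml or sodium orthovanadate at 50 μM. Synergy taken as a fall in MIC of ≥2 dilutions with inhibitor present. Dye resistance defined relative to R6 (both dyes ≥2 dilutions higher).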

Streptococcus pneumoniae [6] = assay: Antibacterial activity against Streptococcus pneumoniae M302 overexpressing patA, patB and inactivated patA with single mutation by standardized agar doubling dilution method in presence of 20 ug/ml reserpine efflux pump inhibitor; in short: as §2
Streptococcus pneumoniae [7] = assay: Antibacterial activity against fluoroquinolone-resistant Streptococcus pneumoniae by standardized agar doubling dilution method; in short: as §3
Streptococcus pneumoniae [8] = assay: Antibacterial activity against fluoroquinolone, dye-resistant Streptococcus pneumoniae M42 overexpressing patA, patB by standardized agar doubling dilution method in presence of 20 ug/ml reserpine efflux pump inhibitor; in short: as §3
Streptococcus pneumoniae [9] = assay: Antibacterial activity against Streptococcus pneumoniae M311 overexpressing patA, patB and inactivated patA with single mutation by standardized agar doubling dilution method in presence of 50 uM sodium orthovanadate efflux pump inhibitor; in short: as §2
Streptococcus pneumoniae [10] = assay: Antibacterial activity against Streptococcus pneumoniae M319 overexpressing patA, patB and inactivated patB with single mutation by standardized agar doubling dilution method in presence of 20 ug/ml reserpine efflux pump inhibitor; in short: as §1
Streptococcus pneumoniae [11] = assay: Antibacterial activity against wild type Streptococcus pneumoniae M4 NCTC 7465 type 1 by standardized agar doubling dilution method in presence of 50 uM sodium orthovanadate efflux pump inhibitor
Streptococcus pneumoniae [12] = assay: Antibacterial activity against Streptococcus pneumoniae M298 overexpressing patA, patB and inactivated patA with single mutation by standardized agar doubling dilution method in presence of 50 uM sodium orthovanadate efflux pump inhibitor; in short: as §2
Streptococcus pneumoniae [13] = assay: Antibacterial activity against fluoroquinolone, dye-susceptible Streptococcus pneumoniae M295 S overexpressing patA, patB by standardized agar doubling dilution method; in short: as §3
Streptococcus pneumoniae [14] = assay: Antibacterial activity against Streptococcus pneumoniae M314 overexpressing patA, patB and inactivated patA with single mutation by standardized agar doubling dilution method in presence of 50 uM sodium orthovanadate efflux pump inhibitor; in short: as §2
Streptococcus pneumoniae [15] = assay: Antibacterial activity against Streptococcus pneumoniae M50A overexpressing patA, patB and inactivated patA with single mutation by standardized agar doubling dilution method in presence of 20 ug/ml reserpine efflux pump inhibitor; in short: as §1
Streptococcus pneumoniae [16] = assay: Antibacterial activity against Streptococcus pneumoniae M305 overexpressing patA, patB and inactivated patB with single mutation by standardized agar doubling dilution method in presence of 50 uM sodium orthovanadate efflux pump inhibitor; in short: as §2
Streptococcus pneumoniae [17] = assay: Antibacterial activity against Streptococcus pneumoniae M50B overexpressing patA, patB and inactivated patB with single mutation by standardized agar doubling dilution method in presence of 20 ug/ml reserpine efflux pump inhibitor; in short: as §1
Streptococcus pneumoniae [18] = assay: Antibacterial activity against Streptococcus pneumoniae M86B overexpressing patA, patB and inactivated patB with single mutation by standardized agar doubling dilution method
In short: (§4)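 MICs were determined by agar doubling dilution following BSAC guidelines, with no efflux inhibitor. Strains were grown in brain heart infusion broth for 24 h at 37°C in 5% CO2. Species identity was confirmed by Gram stain, optochin sensitivity and capsule test. Control strain R6 was tested alongside.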

Streptococcus pneumoniae [19] = assay: Antibacterial activity against fluoroquinolone-resistant Streptococcus pneumoniae M83 FQ-R overexpressing patA, patB by standardized agar doubling dilution method in presence of 20 ug/ml reserpine efflux pump inhibitor
In short: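 Clinical S. pneumoniae isolates grown in BHI broth 24 h at 37°C in 5% CO2. MICs by agar doubling dilution per BSAC guidelines, alone or with efflux inhibitor reserpine (20 μg/ml) or sodium orthovanadate (50 μM). Synergy defined as ≥2-dilution MIC reduction in presence of inhibitor.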

Streptococcus pneumoniae [20] = assay: Antibacterial activity against Streptococcus pneumoniae M301 overexpressing patA, patB and inactivated patA with single mutation by standardized agar doubling dilution method in presence of 20 ug/ml reserpine efflux pump inhibitor; in short: as §2
Streptococcus pneumoniae [21] = assay: Antibacterial activity against Streptococcus pneumoniae M311B overexpressing patA, patB and inactivated patB with single mutation by standardized agar doubling dilution method in presence of 20 ug/ml reserpine efflux pump inhibitor; in short: as §2
Streptococcus pneumoniae [22] = assay: Antibacterial activity against Streptococcus pneumoniae M317 overexpressing patA, patB and inactivated patB with single mutation by standardized agar doubling dilution method; in short: as §4
Streptococcus pneumoniae [23] = assay: Antibacterial activity against Streptococcus pneumoniae M316 overexpressing patA, patB and inactivated patA with single mutation by standardized agar doubling dilution method in presence of 20 ug/ml reserpine efflux pump inhibitor; in short: as §1
Streptococcus pneumoniae [24] = assay: Antibacterial activity against Streptococcus pneumoniae M303 overexpressing patA, patB and inactivated patA with single mutation by standardized agar doubling dilution method in presence of 50 uM sodium orthovanadate efflux pump inhibitor; in short: as §2
Streptococcus pneumoniae [25] = assay: Antibacterial activity against Streptococcus pneumoniae M45A overexpressing patA, patB and inactivated patA with single mutation by standardized agar doubling dilution method; in short: as §4
Streptococcus pneumoniae [26] = assay: Antibacterial activity against fluoroquinolone, dye-resistant Streptococcus pneumoniae M87 overexpressing patA, patB by standardized agar doubling dilution method; in short: as §3
Streptococcus pneumoniae [27] = assay: Antibacterial activity against dye-resistant Streptococcus pneumoniae by standardized agar doubling dilution method in presence of 20 ug/ml reserpine efflux pump inhibitor; in short: as §3
Streptococcus pneumoniae [28] = assay: Antibacterial activity against Streptococcus pneumoniae M306 overexpressing patA, patB and inactivated patB with single mutation by standardized agar doubling dilution method in presence of 50 uM sodium orthovanadate efflux pump inhibitor; in short: as §2

| Structure (SMILES) | MIC (Streptococcus pneumoniae [1]) | MIC (Streptococcus pneumoniae [2]) | MIC (Streptococcus pneumoniae [3]) | MIC (Streptococcus pneumoniae [4]) | MIC (Streptococcus pneumoniae [5]) | MIC (Streptococcus pneumoniae [6]) | MIC90 (Streptococcus pneumoniae [7]) | MIC (Streptococcus pneumoniae [8]) | MIC (Streptococcus pneumoniae [9]) | MIC (Streptococcus pneumoniae [10]) | MIC (Streptococcus pneumoniae [11]) | MIC (Streptococcus pneumoniae [12]) | MIC (Streptococcus pneumoniae [13]) | MIC (Streptococcus pneumoniae [14]) | MIC (Streptococcus pneumoniae [15]) | MIC (Streptococcus pneumoniae [16]) | MIC (Streptococcus pneumoniae [17]) | MIC (Streptococcus pneumoniae [18]) | MIC (Streptococcus pneumoniae [19]) | MIC (Streptococcus pneumoniae [20]) | further results |
| --- | --- | --- | --- | --- | --- | --- | --- | --- | --- | --- | --- | --- | --- | --- | --- | --- | --- | --- | --- | --- | --- |
| CC[n+]1c(-c2ccccc2)c2cc(N)ccc2c2ccc(N)cc21.[Br-] [HOMIDIUM BROMIDE] | 0.5 µg/mL | 16 µg/mL | 0.5 µg/mL | 0.5 µg/mL | 0.5 µg/mL | 0.5 µg/mL | 2 µg/mL | 0.5 µg/mL | 8 µg/mL | 0.5 µg/mL | 0.3 µg/mL | 0.5 µg/mL | 2 µg/mL | 0.5 µg/mL | 0.5 µg/mL | 0.25 µg/mL | 0.5 µg/mL | 0.5 µg/mL | 4 µg/mL | 0.5 µg/mL | MIC (Streptococcus pneumoniae [21]): 0.5 µg/mL; MIC (Streptococcus pneumoniae [22]): 0.5 µg/mL; MIC (Streptococcus pneumoniae [23]): 0.5 µg/mL; MIC (Streptococcus pneumoniae [24]): 1 µg/mL; MIC (Streptococcus pneumoniae [25]): 0.5 µg/mL; MIC (Streptococcus pneumoniae [26]): 4 µg/mL; MIC (Streptococcus pneumoniae [27]): 0.5 µg/mL; MIC90 (Streptococcus pneumoniae [27]): 0.5 µg/mL; MIC (Streptococcus pneumoniae [28]): 0.5 µg/mL |
| O=C(O)c1cn(C2CC2)c2cc(N3CCNCC3)c(F)cc2c1=O [CIPROFLOXACIN] | 0.12 µg/mL | 4 µg/mL (≈ 12.1 µM) | 0.12 µg/mL | 0.25 µg/mL | 2 µg/mL | 4 µg/mL | 8 µg/mL (≈ 24.1 µM) | 32 µg/mL | 4 µg/mL | 16 µg/mL | 1 µg/mL | 8 µg/mL | 1 µg/mL (≈ 3.02 µM) | 8 µg/mL | 4 µg/mL | 8 µg/mL | 4 µg/mL | 1 µg/mL (≈ 3.02 µM) | 64 µg/mL | 8 µg/mL | MIC (Streptococcus pneumoniae [21]): 4 µg/mL; MIC (Streptococcus pneumoniae [22]): 8 µg/mL (≈ 24.1 µM); MIC (Streptococcus pneumoniae [23]): 8 µg/mL; MIC (Streptococcus pneumoniae [24]): 0.12 µg/mL; MIC (Streptococcus pneumoniae [25]): 1 µg/mL (≈ 3.02 µM); MIC (Streptococcus pneumoniae [26]): 32 µg/mL (≈ 96.6 µM); MIC90 (Streptococcus pneumoniae [27]): 0.5 µg/mL; MIC (Streptococcus pneumoniae [28]): 4 µg/mL |
